In ChEMBL document CHEMBL1152495, “Synthesis and antimicrobial studies of novel methylene bridged benzisoxazolyl imidazo[2,1-b][1,3,4]thiadiazole derivatives” (2009):
Values after ≈ are worked out from the molar mass of the structure shown.

Columns and labels:
Assay type in all cases: functional
Escherichia coli [1] = test: Antibacterial activity against Escherichia coli ATCC 35218 after 24 hrs by agar well diffusion method; conditions: ATCC 35218, 24 h
Method in brief: (§1)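 Agar well diffusion on Mueller Hinton agar (20 mL per dish), seeded homogeneously with liquid bacterial culture by spread plating. Samples loaded directly into wells, dimethylformamide as solvent control, ampicillin as reference drug. Plates incubated at 37 °C for 24 h. All determinations done in triplicate.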

Candida albicans [2] = test: Antifungal activity against Candida albicans at 100 ug/ml after 72 hrs by agar well diffusion method; conditions: read-out: IZ
Method in brief: (§2)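 Fungi grown on Potato Dextrose Agar (20 mL per dish), seeded homogeneously with liquid culture by spread plating. Samples loaded directly into agar wells, with dimethylformamide as solvent control and clotrimazole as reference drug. Plates incubated at 25 °C for 72 h, triplicate determinations.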

Candida albicans [3] = test: Antifungal activity against Candida albicans after 72 hrs by agar well diffusion method; method in brief: as §2
Bacillus subtilis [4] = test: Antibacterial activity against Bacillus subtilis ATCC 6633 at 100 ug/ml after 24 hrs by agar well diffusion method; conditions: ATCC 6633, 24 h, read-out: IZ; method in brief: as §1
Pseudomonas aeruginosa [5] = test: Antibacterial activity against Pseudomonas aeruginosa ATCC 10145 after 24 hrs by agar well diffusion method; conditions: ATCC 10145, 24 h; method in brief: as §1
Aspergillus fumigatus [6] = test: Antifungal activity against Aspergillus fumigatus at 100 ug/ml after 72 hrs by agar well diffusion method; conditions: read-out: IZ; method in brief: as §2
Bacillus subtilis [7] = test: Antibacterial activity against Bacillus subtilis ATCC 6633 after 24 hrs by agar well diffusion method; conditions: ATCC 6633, 24 h; method in brief: as §1
Staphylococcus aureus [8] = test: Antibacterial activity against Staphylococcus aureus ATCC 25923 at 100 ug/ml after 24 hrs by agar well diffusion method; conditions: ATCC 25923, 24 h, read-out: IZ; method in brief: as §1
Aspergillus fumigatus [9] = test: Antifungal activity against Aspergillus fumigatus after 72 hrs by agar well diffusion method; method in brief: as §2
Staphylococcus aureus [10] = test: Antibacterial activity against Staphylococcus aureus ATCC 25923 after 24 hrs by agar well diffusion method; conditions: ATCC 25923, 24 h; method in brief: as §1
Escherichia coli [11] = test: Antibacterial activity against Escherichia coli ATCC 35218 at 100 ug/ml after 24 hrs by agar well diffusion method; conditions: ATCC 35218, 24 h, read-out: IZ; method in brief: as §1
Pseudomonas aeruginosa [12] = test: Antibacterial activity against Pseudomonas aeruginosa ATCC 10145 at 100 ug/ml after 24 hrs by agar well diffusion method; conditions: ATCC 10145, 24 h, read-out: IZ; method in brief: as §1

Row | MIC (Escherichia coli [1]) [mg/L] | MIC (Candida albicans [3]) [mg/L] | MIC (Pseudomonas aeruginosa [5]) [mg/L] | MIC (Bacillus subtilis [7]) [mg/L] | MIC (Aspergillus fumigatus [9]) [mg/L] | MIC (Staphylococcus aureus [10]) [mg/L] | SMILES | zone of inhibition at 100 µg/mL (Candida albicans [2]) [mm] | zone of inhibition at 100 µg/mL (Bacillus subtilis [4]) [mm] | zone of inhibition at 100 µg/mL (Aspergillus fumigatus [6]) [mm] | zone of inhibition at 100 µg/mL (Staphylococcus aureus [8]) [mm] | zone of inhibition at 100 µg/mL (Escherichia coli [11]) [mm] | zone of inhibition at 100 µg/mL (Pseudomonas aeruginosa [12]) [mm]
1 | 2 (≈ 4.72 µM) | 3 (≈ 7.08 µM) | 1.5 (≈ 3.54 µM) | 1 (≈ 2.36 µM) | 4 (≈ 9.44 µM) | 1 (≈ 2.36 µM) | N#CSc1c(-c2ccc(Cl)cc2)nc2sc(Cc3noc4ccccc34)nn12 | 15 | 17 | 11 | 18 | 16 | 19
2 | 2 (≈ 4.49 µM) | 3 (≈ 6.73 µM) | 2.5 (≈ 5.61 µM) | 0.5 (≈ 1.12 µM) | 4 (≈ 8.97 µM) | 1.5 (≈ 3.37 µM) | Clc1ccc(-c2nc3sc(Cc4noc5ccccc45)nn3c2Br)cc1 | 15 | 18 | 10 | 17 | 15 | 12
3 | 2 (≈ 4.27 µM) | 3 (≈ 6.41 µM) | 2 (≈ 4.27 µM) | 2 (≈ 4.27 µM) | 4 (≈ 8.54 µM) | 1.5 (≈ 3.2 µM) | N#CSc1c(-c2ccc(Br)cc2)nc2sc(Cc3noc4ccccc34)nn12 | 14 | 14 | 12 | 12 | 15 | 18
4 | 3 (≈ 7.95 µM) | 3.5 (≈ 9.27 µM) | 3.5 (≈ 9.27 µM) | 2.5 (≈ 6.62 µM) | 4 (≈ 10.6 µM) | 1.5 (≈ 3.97 µM) | O=[N+]([O-])c1ccc(-c2cn3nc(Cc4noc5ccccc45)sc3n2)cc1 | 10 | 11 | 11 | 14 | 13 | 8
5 | 2 (≈ 4.08 µM) | 2.5 (≈ 5.1 µM) | 2 (≈ 4.08 µM) | 2.5 (≈ 5.1 µM) | 2.5 (≈ 5.1 µM) | 2 (≈ 4.08 µM) | Brc1ccc(-c2nc3sc(Cc4noc5ccccc45)nn3c2Br)cc1 | 16 | 12 | 16 | 13 | 14 | 16
6 | 2.5 (≈ 5.22 µM) | 3 (≈ 6.26 µM) | 2.5 (≈ 5.22 µM) | 3 (≈ 6.26 µM) | 2.5 (≈ 5.22 µM) | 2 (≈ 4.17 µM) | O=c1oc2ccccc2cc1-c1nc2sc(Cc3noc4ccccc34)nn2c1Br | 14 | 10 | 17 | 15 | 13 | 14
7 | 3 (≈ 8.28 µM) | 3 (≈ 8.28 µM) | 3 (≈ 8.28 µM) | 2.5 (≈ 6.9 µM) | 2 (≈ 5.52 µM) | 3.5 (≈ 9.66 µM) | COc1ccc(-c2cn3nc(Cc4noc5ccccc45)sc3n2)cc1 | 15 | 14 | 19 | 10 | 12 | 11
8 | 3.5 (≈ 7.67 µM) | 4 (≈ 8.77 µM) | 3 (≈ 6.57 µM) | 2.5 (≈ 5.48 µM) | 4.5 (≈ 9.86 µM) | 2 (≈ 4.38 µM) | O=[N+]([O-])c1ccc(-c2nc3sc(Cc4noc5ccccc45)nn3c2Br)cc1 | 9 | 12 | 8 | 11 | 10 | 11

Row | SMILES | MIC (Escherichia coli [1]) [mg/L] | MIC (Candida albicans [3]) [mg/L] | MIC (Pseudomonas aeruginosa [5]) [mg/L] | MIC (Bacillus subtilis [7]) [mg/L] | MIC (Aspergillus fumigatus [9]) [mg/L] | MIC (Staphylococcus aureus [10]) [mg/L] | zone of inhibition at 100 µg/mL (Candida albicans [2]) [mm] | zone of inhibition at 100 µg/mL (Bacillus subtilis [4]) [mm] | zone of inhibition at 100 µg/mL (Aspergillus fumigatus [6]) [mm] | zone of inhibition at 100 µg/mL (Staphylococcus aureus [8]) [mm] | zone of inhibition at 100 µg/mL (Escherichia coli [11]) [mm] | zone of inhibition at 100 µg/mL (Pseudomonas aeruginosa [12]) [mm]
9 | CC1(C)S[C@@H]2[C@H](NC(=O)[C@H](N)c3ccccc3)C(=O)N2[C@H]1C(=O)O [AMPICILLIN] |  |  | 2 (≈ 5.72 µM) | 0.5 (≈ 1.43 µM) |  | 1 (≈ 2.86 µM) |  | 18 |  | 19 | 16 | 17
10 | Clc1ccccc1C(c1ccccc1)(c1ccccc1)n1ccnc1 [CLOTRIMAZOLE] |  | 2 (≈ 5.8 µM) |  |  | 2 (≈ 5.8 µM) |  | 22 |  | 20 |  |  | 
